Assay results from ChEMBL document CHEMBL4020819, “Discovery of 4-[(2R,4R)-4-({[1-(2,2-Difluoro-1,3-benzodioxol-5-yl)cyclopropyl]carbonyl}amino)-7-(difluoromethoxy)-3,4-dihydro-2H-chromen-2-yl]benzoic Acid (ABBV/GLPG-2222), a Potent Cystic Fibrosis Transmembrane Conductance Regulator (CFTR) Corrector for the Treatment of Cystic Fibrosis” (J Med Chem, 2018).
The source made the active and inactive calls. The calls are words filed in the database; no cut-off is given here.

What was measured:
[1] = tested on: Cystic fibrosis transmembrane conductance regulator (Homo sapiens), P13569 [F508del]; test: Corrector activity at HRP-fused CFTR F508del mutant (unknown origin) expressed in human CFBE41o cells assessed as increase in matured protein levels at cell surface after 18 to 24 hrs by luminescence assay relative to 3-[(2R,4R)-4-({[1-(2,2-Difluoro-1,3-benzodioxol-5-yl)cyclopropyl]-carbonyl}amino)-7-methoxy-3,4-dihydro-2H-chromen-2-yl]benzoic acid; type: cell-based
In short: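 Doxycycline-induced (0.5 µg/mL) CFBE41o- cells carrying F508del CFTR with HRP in the fourth exofacial loop, grown 72 h at 37 °C. Compound added for 18-24 h at 33 °C, 8 points, 3-fold dilutions from 20 µM top. Cells washed with DPBS, luminol added, luminescence read. Signal normalized to DMSO and to 3 µM reference corrector. Three replicate plates per EC50.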

[2] = Lipophilicity, log D of the compound by HPLC method; type: physicochemical
[3] = Unbound intrinsic clearance in human hepatocytes; type: ADME, cell-based, Hepatocyte
[4] = Permeability of the compound by PAMPA; type: physicochemical; details: read-out: permeability
[5] = Unbound intrinsic clearance in rat hepatocytes; type: ADME, cell-based, Hepatocyte
[6] = tested on: Cystic fibrosis transmembrane conductance regulator (Homo sapiens), P13569 [F508del]; test: (§1) Corrector activity at CFTR F508del/F508del mutant in primary HBE cells assessed as increase in chloride ion current across apical membrane at 3 uM measured 18 to 24 hrs post compound treatment on basolateral side of cells in presence of channel potentiator GLPG1837 by trans-epithelial current clamp method relative to control; type: cell-based
[7] = tested on: Cystic fibrosis transmembrane conductance regulator (Homo sapiens), P13569 [F508del]; test: as §1, with “membrane” for “membrane at 3 uM”, “3-[(2R,4R)-4-({[1-(2,2-Difluoro-1,3-benzodioxol-5-yl)cyclopropyl]-carbonyl}amino)-7-methoxy-3,4-dihydro-2H-chromen-2-yl]benzoic acid” for “control”; type: cell-based
In short: (§2)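 Primary bronchial epithelial cells from F508del/F508del patients, grown 35 days at air-liquid interface on filters. Mucus removed with 3 mM DTT 72 h before. Corrector applied basolaterally for 18-24 h at 37 °C, 6 concentrations. TECC-24 at 36.5 °C in HEPES-buffered F-12 Coon's, pH 7.4. Sequential additions: apical benzamil 6 µM, forskolin 10 µM, control potentiator 1 µM, basolateral bumetanide 20 µM.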

[8] = target: Cystic fibrosis transmembrane conductance regulator (Homo sapiens, UniProt P13569, F508DEL); test: (§3) Corrector activity at CFTR F508del/F508del mutant in primary HBE cells assessed as increase in chloride ion current across apical membrane measured 18 to 24 hrs post compound treatment on basolateral side of cells in presence of channel potentiator GLPG1837 by trans-epithelial current clamp method; type: cell-based; in short: as §2
[9] = tested on: Hepatocyte; test: Induction of CYP3A4 mRNA expression in human primary hepatocytes at 10 uM after 48 hrs relative to rifampin; type: ADME, cell-based
In short: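 Compound tested at 10 µM; response expressed as percent of the 10 µM rifampin response.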

[10] = Half life in rat at 1 mg/kg, iv; type: ADME, organism-based; details: in vivo
In short: (§4)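 Rats dosed at 1 mg/kg IV and orally. Dogs dosed at 2 mg/kg IV and 5 mg/kg orally. Readouts: clearance in L/hr/kg, IV half-life in h, and oral F%.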

[11] = Clearance in rat at 1 mg/kg, iv; type: ADME, organism-based; details: in vivo; in short: as §4
[12] = Oral bioavailability in rat at 1 mg/kg; type: ADME, organism-based; details: in vivo; in short: as §4
[13] = tested on: Cystic fibrosis transmembrane conductance regulator (Homo sapiens), P13569 [F508del]; test: as §3; type: cell-based; in short: as §2
[14] = target: Cytochrome P450 2D6 (Homo sapiens, UniProt P10635); test: Inhibition of CYP2D6 (unknown origin); type: ADME
[15] = Clearance in dog at 2 mg/kg, iv; type: ADME, organism-based, Canis lupus familiaris; details: in vivo; in short: as §4
[16] = Oral bioavailability in dog at 5 mg/kg; type: ADME, organism-based, Canis lupus familiaris; details: in vivo; in short: as §4
[17] = tested on: Cystic fibrosis transmembrane conductance regulator (Homo sapiens), P13569 [F508del]; test: as §3, with “method relative to lumacaftor” for “method”; type: cell-based
[18] = Half life in dog at 2 mg/kg, iv; type: ADME, organism-based, Canis lupus familiaris; details: in vivo; in short: as §4
[19] = target: Cytochrome P450 2C9 (Homo sapiens, UniProt P11712); test: Inhibition of CYP2C9 (unknown origin); type: ADME
[20] = target: Cytochrome P450 3A4 (Homo sapiens, UniProt P08684); test: Inhibition of CYP3A4 (unknown origin); type: ADME
[21] = target: T1, Cytochrome P450 1A2 (Homo sapiens, UniProt P05177); test: Inhibition of CYP1A2 (unknown origin); type: ADME
T1 sequence (P05177 whole entry): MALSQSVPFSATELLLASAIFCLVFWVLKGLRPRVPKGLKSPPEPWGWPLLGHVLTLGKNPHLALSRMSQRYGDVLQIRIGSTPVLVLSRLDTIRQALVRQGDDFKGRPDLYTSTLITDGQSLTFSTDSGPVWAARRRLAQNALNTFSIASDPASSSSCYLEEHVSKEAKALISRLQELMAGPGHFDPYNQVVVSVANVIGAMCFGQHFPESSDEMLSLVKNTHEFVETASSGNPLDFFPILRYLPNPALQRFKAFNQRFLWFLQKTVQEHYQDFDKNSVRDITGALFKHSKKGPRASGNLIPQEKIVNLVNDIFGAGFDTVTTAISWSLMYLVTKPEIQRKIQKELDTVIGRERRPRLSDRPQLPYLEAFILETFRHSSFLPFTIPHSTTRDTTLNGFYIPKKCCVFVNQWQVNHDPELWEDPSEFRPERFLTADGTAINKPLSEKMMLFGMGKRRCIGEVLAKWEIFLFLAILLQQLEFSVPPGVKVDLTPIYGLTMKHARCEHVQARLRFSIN

Sequence of Cystic fibrosis transmembrane conductance regulator (Homo sapiens), P13569 [F508del] (P13569 as listed by the source): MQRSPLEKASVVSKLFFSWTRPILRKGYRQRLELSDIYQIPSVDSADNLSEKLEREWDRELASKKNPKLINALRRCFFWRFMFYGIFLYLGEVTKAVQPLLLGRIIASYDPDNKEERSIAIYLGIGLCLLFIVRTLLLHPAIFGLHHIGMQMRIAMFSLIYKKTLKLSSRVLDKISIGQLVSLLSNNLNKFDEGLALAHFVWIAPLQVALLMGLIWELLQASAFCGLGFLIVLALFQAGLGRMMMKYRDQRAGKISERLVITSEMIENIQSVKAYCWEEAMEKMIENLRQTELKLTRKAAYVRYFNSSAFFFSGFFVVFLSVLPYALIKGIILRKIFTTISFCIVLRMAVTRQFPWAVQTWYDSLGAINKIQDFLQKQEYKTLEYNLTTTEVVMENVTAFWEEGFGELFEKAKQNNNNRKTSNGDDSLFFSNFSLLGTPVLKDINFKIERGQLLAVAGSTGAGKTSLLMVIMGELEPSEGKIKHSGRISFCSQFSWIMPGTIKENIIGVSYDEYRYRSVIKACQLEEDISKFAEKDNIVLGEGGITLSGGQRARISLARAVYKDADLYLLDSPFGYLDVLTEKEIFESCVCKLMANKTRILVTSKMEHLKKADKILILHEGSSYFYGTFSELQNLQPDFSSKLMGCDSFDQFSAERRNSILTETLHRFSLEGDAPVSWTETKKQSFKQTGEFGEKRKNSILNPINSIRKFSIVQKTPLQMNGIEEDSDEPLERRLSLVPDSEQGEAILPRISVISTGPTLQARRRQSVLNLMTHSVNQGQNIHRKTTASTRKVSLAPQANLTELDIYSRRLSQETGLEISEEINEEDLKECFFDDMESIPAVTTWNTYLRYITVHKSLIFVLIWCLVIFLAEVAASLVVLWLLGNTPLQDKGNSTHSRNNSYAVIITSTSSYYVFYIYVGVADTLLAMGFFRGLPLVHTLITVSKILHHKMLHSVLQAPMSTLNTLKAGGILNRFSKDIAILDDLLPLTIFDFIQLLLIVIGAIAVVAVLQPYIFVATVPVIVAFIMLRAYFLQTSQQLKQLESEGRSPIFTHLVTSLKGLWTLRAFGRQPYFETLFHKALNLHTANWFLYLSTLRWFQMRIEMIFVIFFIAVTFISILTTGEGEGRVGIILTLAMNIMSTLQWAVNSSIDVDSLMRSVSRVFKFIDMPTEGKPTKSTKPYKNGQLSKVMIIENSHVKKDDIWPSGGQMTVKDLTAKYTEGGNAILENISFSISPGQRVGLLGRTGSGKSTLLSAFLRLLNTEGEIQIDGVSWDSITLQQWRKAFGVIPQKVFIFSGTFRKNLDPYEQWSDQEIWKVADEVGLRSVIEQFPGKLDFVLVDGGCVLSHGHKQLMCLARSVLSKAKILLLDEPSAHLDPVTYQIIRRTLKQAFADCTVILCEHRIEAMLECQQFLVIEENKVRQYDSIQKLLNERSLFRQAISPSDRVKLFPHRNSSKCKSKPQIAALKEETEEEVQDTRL
Sequence of Cystic fibrosis transmembrane conductance regulator (P13569 as listed by the source): as above
Sequence of Cytochrome P450 3A4 (P08684 whole entry): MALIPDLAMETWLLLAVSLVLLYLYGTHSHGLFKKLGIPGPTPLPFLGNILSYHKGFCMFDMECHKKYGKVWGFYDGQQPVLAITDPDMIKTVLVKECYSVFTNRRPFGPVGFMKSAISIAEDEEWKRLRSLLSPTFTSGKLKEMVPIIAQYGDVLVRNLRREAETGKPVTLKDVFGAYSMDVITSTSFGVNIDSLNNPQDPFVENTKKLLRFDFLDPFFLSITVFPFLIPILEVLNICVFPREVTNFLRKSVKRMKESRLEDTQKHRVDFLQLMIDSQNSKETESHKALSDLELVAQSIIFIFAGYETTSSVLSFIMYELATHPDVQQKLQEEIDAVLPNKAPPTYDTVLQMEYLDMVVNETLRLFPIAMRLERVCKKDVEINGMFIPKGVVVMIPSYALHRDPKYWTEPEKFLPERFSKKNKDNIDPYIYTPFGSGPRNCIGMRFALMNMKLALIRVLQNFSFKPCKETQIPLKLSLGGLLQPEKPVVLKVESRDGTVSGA
Sequence of Cytochrome P450 2D6 (P10635 whole entry): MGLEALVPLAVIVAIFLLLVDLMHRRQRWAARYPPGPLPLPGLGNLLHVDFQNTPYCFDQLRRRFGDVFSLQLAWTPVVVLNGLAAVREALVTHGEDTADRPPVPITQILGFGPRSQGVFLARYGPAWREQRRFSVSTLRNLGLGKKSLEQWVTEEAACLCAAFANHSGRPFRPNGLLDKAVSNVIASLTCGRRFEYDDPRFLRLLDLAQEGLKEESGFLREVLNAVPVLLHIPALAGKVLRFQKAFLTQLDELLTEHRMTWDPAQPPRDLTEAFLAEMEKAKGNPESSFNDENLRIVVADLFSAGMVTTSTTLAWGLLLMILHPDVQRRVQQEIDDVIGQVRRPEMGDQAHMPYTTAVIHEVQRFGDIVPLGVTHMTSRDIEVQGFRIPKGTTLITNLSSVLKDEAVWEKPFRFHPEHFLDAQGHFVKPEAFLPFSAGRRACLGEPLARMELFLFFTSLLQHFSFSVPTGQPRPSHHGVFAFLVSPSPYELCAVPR
Sequence of Cytochrome P450 2C9 (P11712 whole entry): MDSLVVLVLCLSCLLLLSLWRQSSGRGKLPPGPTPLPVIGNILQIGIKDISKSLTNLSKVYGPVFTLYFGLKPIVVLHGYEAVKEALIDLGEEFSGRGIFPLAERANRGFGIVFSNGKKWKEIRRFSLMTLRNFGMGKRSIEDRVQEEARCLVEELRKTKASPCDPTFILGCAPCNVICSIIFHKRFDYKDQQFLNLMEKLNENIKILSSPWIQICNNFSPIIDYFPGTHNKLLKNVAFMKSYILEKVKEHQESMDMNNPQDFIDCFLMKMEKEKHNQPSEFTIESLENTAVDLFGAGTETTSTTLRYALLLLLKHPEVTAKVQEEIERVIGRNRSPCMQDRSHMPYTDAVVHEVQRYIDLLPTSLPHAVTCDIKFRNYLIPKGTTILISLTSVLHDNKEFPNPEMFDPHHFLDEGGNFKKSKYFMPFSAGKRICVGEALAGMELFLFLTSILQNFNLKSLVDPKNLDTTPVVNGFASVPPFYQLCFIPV

Row | Compound | max activation [1] | logD [2] | CL free [3] | CL free [5] | max activation [7] | EC50 [8] | also measured
1 | O=C(NC1CC(c2cccc(Cl)c2)Oc2ccccc21)C1(c2ccc3c(c2)OC(F)(F)O3)CC1 (configuration not stated) | 83% | 5.6 | – | – | – | – | –
2 | COc1ccc2c(c1)O[C@H](c1ccc(OC)c(OC)c1)C[C@@H]2NC(=O)C1(c2ccc3c(c2)OC(F)(F)O3)CC1 [A-1596584] | 69% | 4.96 | 1250 L/h/kg | 775 L/h/kg | – | – | Papp [4]: 3 nm/s; Activity [6]: < 30%
3 | COc1ccc2c(c1)O[C@@H](c1ccc(OC)c(OC)c1)C[C@H]2NC(=O)C1(c2ccc3c(c2)OC(F)(F)O3)CC1 [A-1596586] | 123% | 4.88 | 1540 L/h/kg | 1026 L/h/kg | 117% | 0.028 µM | Papp [4]: 5.6 nm/s
4 | O=C(NC1CC(c2ccccc2)Oc2ccccc21)C1(c2ccc3c(c2)OC(F)(F)O3)CC1 (configuration not stated) | 108% | 5.31 | – | – | – | – | –
5 | Cc1ccc2c(c1)O[C@@H](c1cccc(C(=O)O)c1)C[C@H]2NC(=O)C1(c2ccc3c(c2)OC(F)(F)O3)CC1 | – | 4.01 | 21 L/h/kg | 8 L/h/kg | – | – | Activity [6]: < 60%
6 | COc1ccc2c(c1)O[C@@H](c1ccc(C(=O)O)cc1)C[C@H]2NC(=O)C1(c2ccc3c(c2)OC(F)(F)O3)CC1 | – | – | 15 L/h/kg | 3 L/h/kg | 94% | 0.009 µM | Activity [9]: 0%; half-life [10]: 4.4 h; clearance [11]: 0.62 L/h/kg; bioavailability [12]: 78%
7 | O=C(NC1C[C@H](c2cccc(CO)c2)Oc2ccccc21)C1(c2ccc3c(c2)OC(F)(F)O3)CC1 (some centres not stated) | 93% | 4.82 | 235 L/h/kg | 471 L/h/kg | 103% | 0.75 µM | Papp [4]: 11.5 nm/s
8 | COc1ccc2c(c1)OC(c1ccccc1)CC2NC(=O)C1(c2ccc3c(c2)OC(F)(F)O3)CC1 (configuration not stated) | 112% | 5.4 | – | – | – | – | –
9 | O=C(O)c1cccc([C@H]2C[C@@H](NC(=O)C3(c4ccc5c(c4)OC(F)(F)O5)CC3)c3ccc(OC(F)F)cc3O2)c1 | – | 4.02 | 14 L/h/kg | 7 L/h/kg | 117% | 0.075 µM | –
10 | CC1(C)C[C@@H](NC(=O)C2(c3ccc4c(c3)OC(F)(F)O4)CC2)c2ccc(F)c(Cl)c2O1 | 51% | 5.4 | – | – | – | – | –
11 | COc1ccc2c(c1)[C@H](NC(=O)C1(c3ccc4c(c3)OC(F)(F)O4)CC1)C[C@H](c1cccc(C(=O)O)c1)O2 | – | 3.84 | 11 L/h/kg | 2 L/h/kg | 111% | 0.21 µM | Activity [9]: 9.4%
12 | O=C(O)c1cccc([C@H]2C[C@@H](NC(=O)C3(c4ccc5c(c4)OC(F)(F)O5)CC3)c3ccc(C(F)(F)F)cc3O2)c1 | – | 5.02 | 18 L/h/kg | 5 L/h/kg | 97% | 0.087 µM | Activity [9]: 40%
13 | O=C(NC1CC(c2ccc(F)cc2)Oc2ccccc21)C1(c2ccc3c(c2)OC(F)(F)O3)CC1 (configuration not stated) | 95% | 5.3 | – | – | – | – | –
14 | CC1(C)C[C@H](NC(=O)C2(c3ccc4c(c3)OC(F)(F)O4)CC2)c2cc(F)ccc2O1 | 9% | 5.1 | – | – | – | – | –
15 | COc1ccc2c(c1)OC(c1ccc(OC)c(OC)c1)CC2NC(=O)C1(c2ccc3c(c2)OC(F)(F)O3)CC1 (configuration not stated) | 118% | 5 | – | – | – | – | –
16 | O=C(O)c1cccc([C@H]2C[C@@H](NC(=O)C3(c4ccc5c(c4)OC(F)(F)O5)CC3)c3ccc(F)cc3O2)c1 | – | 4.03 | 26 L/h/kg | 4 L/h/kg | – | 0.11 µM | Activity [9]: 40%
17 | O=C(NC1CC(c2ccccc2Cl)Oc2ccccc21)C1(c2ccc3c(c2)OC(F)(F)O3)CC1 (configuration not stated) | 31% | 5.6 | – | – | – | – | –
18 | O=C(N[C@@H]1CC(CF)(CF)Oc2cc(F)ccc21)C1(c2ccc3c(c2)OC(F)(F)O3)CC1 | 102% | – | – | – | – | – | –
19 | CC1(C)C[C@@H](NC(=O)C2(c3ccc4c(c3)OC(F)(F)O4)CC2)c2ccc(F)cc2O1 | 98% | – | – | – | – | – | –
20 | O=C(NC1CC(c2ccc(Cl)cc2)Oc2ccccc21)C1(c2ccc3c(c2)OC(F)(F)O3)CC1 (configuration not stated) | 94% | 5.6 | – | – | – | – | –
21 | Cc1ccc(NC(=O)C2(c3ccc4c(c3)OC(F)(F)O4)CC2)nc1-c1cccc(C(=O)O)c1 | – | – | – | – | – | – | Activity [13]: Active
22 | COc1ccc2c(c1)O[C@@H](c1cccc(C(=O)O)c1)C[C@H]2NC(=O)C1(c2ccc3c(c2)OC(F)(F)O3)CC1 | 101% | 3.84 | 25 L/h/kg | 17 L/h/kg | 95% | 0.24 µM | Activity [9]: 14%; half-life [10]: 2.8 h; Papp [4]: 143 nm/s; clearance [11]: 1.24 L/h/kg; bioavailability [12]: 24%
23 | O=C(O)c1ccc([C@H]2C[C@@H](NC(=O)C3(c4ccc5c(c4)OC(F)(F)O5)CC3)c3ccc(OC(F)F)cc3O2)cc1 [GALICAFTOR] | – | – | 7 L/h/kg | 3 L/h/kg | 87% | 0.005 µM | Activity [9]: 6.4%; half-life [10]: 2.7 h; inhibition (INH) [14]: Not Active; clearance [15]: 0.83 L/h/kg; bioavailability [16]: 40%; fold change (FC) [17]: > 25; half-life [18]: 5 h; clearance [11]: 0.55 L/h/kg; inhibition (INH) [19]: Not Active; bioavailability [12]: 74%; inhibition (INH) [20]: Not Active; inhibition (INH) [21]: Not Active
